Species on record: Homo sapiens
Assay: Inhibition of arachidonic acid (AA) induced human platelet aggregation.
Assay type: functional
How it was run: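 Human PRP (pH 7.6; 200g, 15 min at room temperature) with platelet counts matched. Compound in DMSO-ethanol given 5 min before 1 mM arachidonic acid, with a solvent control. Aggregation followed by Born light-transmission aggregometry, IC50 derived from the aggregation traces. At least four repeats, each with platelets from a different donor.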

- IC50: 1 µM
Substance: SODIUM NITROPRUSSIDE
